Data as given in the array DNA melting data of Ke et al. (doi:10.1101/2024.01.08.574731).

Experiments:
[1] = melting temperature; fluorescence melt of hairpins on a sequencing array, two-state fit, raised by 9.35 °C to match UV melts; conditions: sodium 0.088 M
Outline: (§1)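 Folding enthalpy and melting temperature were estimated with bootstrapped two-state fits and combined across four replicates by inverse-variance weighting, with fitted temperatures raised by 9.35 °C to match UV melts. The data were Cy3 fluorescence of library hairpins, with annealed Cy3 and quencher oligos, on a sequenced MiSeq flow cell in 50 mM Na-HEPES pH 8.0, 25 mM NaCl, imaged in 2.5 °C steps up to 60 °C and normalised to pre-quench Cy3 and control constructs.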

[2] = folding enthalpy; higher = less favourable; fluorescence melt of hairpins on a sequencing array, two-state fit; conditions: sodium 0.088 M
Outline: as §1

Row | Sequence | Tm [1] [°C] | folding enthalpy [2] [kcal/mol]
1 | GATCCAGACTTGGATC ((((((....)))))) | 56.1 | -35
2 | GATCGACCCTTCGATC ((((((....)))))) | 53.4 | -45.1
3 | GCTTCCACGAAAGTGAGC (((..(((....)))))) | 33.7 | -12.3
4 | GGGCAGGGAAACCTGTCC ((.((((....)))).)) | 57.1 | -43.9
5 | GCACGAGGAAACTCACGC ((..(((....)))..)) | 31.7 | -22.7
6 | GCCCGGCGAAAGCCGGC (((.(((....)))))) | 65.7 | -6.9
7 | GCAGTGCGAAAGCTCGGC ((.(.((....)).).)) | 54.3 | -25.6
8 | GCCTAGCGAAAGCTCCGC ((..(((....)))..)) | 25.9 | -9.3
9 | GATCTAACGCTAGATC ((((((....)))))) | 38.1 | -20.7
10 | GCGCATCGAAAGATTCGC (((.(((....))).))) | 52.2 | -38.9
11 | GGCTGGGGAAACCTAGCC ((((.((....)).)))) | 56.2 | -42.8
12 | GTACTTACGAAAGTATAC (((..(((....)))))) | 16.2 | -6.58
13 | GGCCACGAAAGTGAAGCC ((((((....)))..))) | 53.5 | -31.9
14 | GTTGCCGAAAGGCGAAC ((((((....))).))) | 50.3 | -13.8
15 | GATCCTGGGGAGGATC ((((((....)))))) | 51 | -36.8
16 | GGGGGAGGAAACTCTCCC (((.(((....))).))) | 52.7 | -38
17 | GTGGATGGAAACACCCAC ((((.((....)).)))) | 44.2 | -32.6
18 | GCATAACCGAAAGGTTGC (((..(((....)))))) | 46.6 | -15.4
19 | GATCAGTCCCCTGATC ((((((....)))))) | 49.3 | -35.7
20 | GATCCTCATAGGATC ((((((...)))))) | 53.1 | -37.4
21 | GTGCGCCCGAAAGGGCAC (((..(((....)))))) | 64.3 | -10.4
22 | GTTGTGGGAAACCACAAC (((((((....))))))) | 63.1 | -46
23 | CGTAAGAAATTACG (((((....))))) | 38.4 | -15.7

Row | Sequence | Tm [1] [°C] | folding enthalpy [2] [kcal/mol]
24 | GTTTTGGGAAACCGAAAC ((((.((....)).)))) | 45.7 | -38.3
25 | GTTATCGGAAACGGTAAC ((((.((....)).)))) | 44.9 | -26.8
26 | GATCAGAGAACTGATC ((((((....)))))) | 44.5 | -30.5
27 | GAATTGGGAAACTAATTC (((((.(....).))))) | 35.5 | -22.7
28 | GATCCGTGTCGGATC ((((((...)))))) | 60.5 | -34.4
29 | GATCCCGTCGGGATC ((((((...)))))) | 67.2 | -37.7
30 | GATCTAAGAATAGATC ((((((....)))))) | 34 | -20.4
31 | GTTACCCGAAAGGGGAAC (((.(((....))).))) | 61.5 | -32.2
32 | GATCGGAGACCGATC ((((((...)))))) | 56.7 | -30.9
33 | GTCGGCGCGAAAGCGGAC (((..(((....)))))) | 45.6 | -13.8
34 | GATCCGCTCCGGATC ((((((...)))))) | 59.2 | -37.5
35 | GGGACCGCGAAAGCGCCC (((..(((....)))))) | 39.2 | -12.5
36 | GAAACCGAAAGGTTCTTC ((((((....)))..))) | 54.4 | -22.5
37 | GATCGGTTCGCCGATC ((((((....)))))) | 61.4 | -45
38 | GATCCGACATCGGATC ((((((....)))))) | 55.8 | -46.8
39 | GATCTTTGTAAAGATC ((((((....)))))) | 47.5 | -34.3
40 | GATCCTGATAAGGATC ((((((....)))))) | 64.4 | -37
41 | GTTACGCGAAAGCGCAAC (((.(((....))).))) | 49.3 | -19.4
42 | GCTTGGGGAAACTCAAGC (((((.(....).))))) | 51.3 | -35.8
43 | GTGGCAACGAAAGTTCAC (((..(((....)))))) | 27.8 | -7.15
44 | GGCTGCGGAAACGTGGCC (((..((....))..))) | 56.5 | -45.6
45 | GATCTGTACACAGATC ((((((....)))))) | 54.6 | -37.4
46 | GTTAGGCGAAAGCCGAAC (((.(((....))).))) | 55.9 | -19.6
